Experimental data from ChEMBL document CHEMBL3763158, “Sampangine (a Copyrine Alkaloid) Exerts Biological Activities through Cellular Redox Cycling of Its Quinone and Semiquinone Intermediates” (J Nat Prod, 2015).
Activity calls are given as the source filed them. No cut-off for these calls is given here.

Tests used:
Hep 3B2 = test: Increase in oxygen consumption rate of mitochondrial state 4 respiration in human Hep3B cells assessed as reinitiation of oligomycin-stalled cellular respiration by Clark-type oxygen electrode assay; format: functional, cell-based
In short: (§1)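 Clark electrode oxygen consumption in cells with oligomycin (F0F1-ATPase inhibitor) stalling respiration, then compound added to test reinitiation; FCCP as standard uncoupler reference.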

T47D [1] = test: Effect on mitochondrial membrane potential in human T47D cells at 30 uM after 30 mins by TMRM dye based fluorescence microscopy; format: functional, cell-based
In short: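 T47D cells loaded with TMRM+ (37 °C, 2 h), then compound for 30 min; live epifluorescence imaging, fluorescence quantified per outlined cell in random fields. FCCP as positive control. Average ± SD from 20 cells.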

T47D [2] = test: Increase in oxygen consumption rate in digitonin permeabilized human T47D cells assessed as reinitiation of sodium azide-stalled cellular respiration at 30 uM relative to control; format: functional
In short: (§2)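 Digitonin-permeabilized T47D cells given sequential additions: NaN3 (10 mM) to suppress mitochondrial respiration, then compound (30 μM), solvent (2-propanol, 0.6%) or ascorbate (1 and 5 mM), all final. OCR after each addition normalized to NaN3 value; mean ± range of two experiments.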

T47D [3] = test: Induction of alteration in […] in human T47D cells assessed as intracellular calcium level at 30 uM after 30 mins by fura-2 dye based fluorescence assay; format: functional, cell-based
In short: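 T47D cells loaded with fura-2 per manufacturer's instructions and treated 30 min; per-cell 340/380 nm excitation ratio taken as Ca2+ indicator by live microscopy. Average ± SD of 20 cells.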

T47D [4] = test: Increase in oxygen consumption rate in digitonin permeabilized human T47D cells assessed as reinitiation of sodium azide-stalled cellular respiration by oxytherm Clark-type electrode assay in presence of ascorbate relative to compound alone; format: functional, cell-based; in short: as §2
T47D [5] = test: Inhibition of hypoxia-induced HIF-1 in human T47D cells cotransfected with pHRE-luciferase plasmid at 10 to 30 uM preincubated for 30 mins followed by hypoxia induction measured after 16 hrs by luciferase reporter gene assay; format: cell-based
In short: (§3)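 T47D cells transfected with pHRE-luc construct, exposed to hypoxia (1% O2, 16 h) with compound. Luciferase activity read; % inhibition = [1 − (luciferase)compound/(luciferase)control] × 100 against hypoxic media control. Emetine as positive control. Parallel viability by SRB. Average ± SD, n = 3.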

T47D [6] = test: Activation of hypoxia-induced HIF-1 in human T47D cells cotransfected with pHRE-luciferase plasmid at 1 to 3 uM preincubated for 30 mins followed by hypoxia induction measured after 16 hrs by luciferase reporter gene assay; format: cell-based; in short: as §3
T47D [7] = test: Cytotoxicity against human T47D cells at 1 to 30 uM after 48 hrs by sulforhodamine B assay; format: functional, cell-based
T47D [8] = test: Cytostatic activity against human T47D cells at 1 to 30 uM after 48 hrs by sulforhodamine B assay; format: functional, cell-based
MDA-MB-231 [9] = test: Cytotoxicity against human MDA-MB-231 cells at 1 to 30 uM after 48 hrs by sulforhodamine B assay; format: functional, cell-based
MDA-MB-231 [10] = test: Cytostatic activity against human MDA-MB-231 cells at 1 to 30 uM after 48 hrs by sulforhodamine B assay; format: functional, cell-based
T47D [11] = test: Cytostatic activity against human T47D cells at 1 to 30 uM after 48 hrs by sulforhodamine B assay in presence of ascorbate; format: functional, cell-based
MDA-MB-231 [12] = test: Cytostatic activity against human MDA-MB-231 cells at 1 to 30 uM after 48 hrs by sulforhodamine B assay in presence of ascorbate; format: functional, cell-based
[13] = Neurotoxicity against rat CGN assessed as neuronal cell death at 30 uM after 24 hrs by Hoechst 33342/propidium iodide staining based assay; format: toxicity
In short: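 Primary cerebellar granule neurons from rat pups, cultured 6–10 days, then exposed 24 h. Stained with Hoechst 33342 and propidium iodide; live (PI negative, healthy nuclei) versus dead or dying (PI positive, or condensed/fragmented nuclei) cells counted.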

T47D [14] = test: Increase in oxygen consumption rate in digitonin permeabilized human T47D cells at 30 uM relative to control; format: functional; in short: as §2
T47D [15] = test: Increase in oxygen consumption rate in human T47D cells at 30 uM by oxytherm Clark-type electrode assay relative to control; format: functional
In short: (§4)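 Intact T47D cells; oxygen consumption rate measured by Oxytherm Clark electrode with or without compound, normalized to untreated control. FCCP as positive control. Mean + range of two independent experiments.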

T47D [16] = test: Increase in oxygen consumption rate in human T47D cells by oxytherm Clark-type electrode assay; format: functional, cell-based; in short: as §4
T47D [17] = test: Increase in oxygen consumption rate of mitochondrial state 4 respiration in human T47D cells assessed as reinitiation of oligomycin-stalled cellular respiration by Clark-type oxygen electrode assay; format: functional, cell-based; in short: as §1
Saccharomyces cerevisiae = test: Increase in oxygen consumption rate in Saccharomyces cerevisiae at 10 to 30 uM by oxytherm Clark-type electrode assay; format: functional, organism-based
In short: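 Budding yeast oxygen consumption followed with an Oxytherm Clark electrode, with and without compound. Values normalized to untreated control; average + SD of three independent determinations, p < 0.05 significance versus untreated.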

Compound: O=C1c2ccccc2-c2nccc3ccnc1c23 [SAMPANGINE]
- Activity (Hep 3B2): Active
- Activity (T47D [1]): Active
- Activity (T47D [2]): 48%
- Activity (T47D [3]): inactive
- Activity (T47D [4]): Dose-dependent effect
- inhibition (T47D [5]): Dose-dependent effect
- Activity (T47D [6]): Dose-dependent effect
- Activity (T47D [7]): Active
- Activity (T47D [8]): Active
- Activity (MDA-MB-231 [9]): Active
- Activity (MDA-MB-231 [10]): Active
- Activity (T47D [11]): Active
- Activity (MDA-MB-231 [12]): Active
- Activity [13]: Toxic
- Activity (T47D [14]): 46%
- Activity (T47D [15]): 50%
- fold change (FC) (T47D [15]): 1.5
- Activity (T47D [16]): Dose-dependent effect
- Activity (T47D [17]): Dose-dependent effect
- Activity (Saccharomyces cerevisiae): Active
